Assay results from ChEMBL document CHEMBL3425481, “Design, synthesis and anticancer activity of matrine-1H-1,2,3-triazole-chalcone conjugates” (Bioorg Med Chem Lett, 2015).

Tests used:
[1] = Antiproliferative activity against mouse NIH/3T3 cells assessed as inhibition of cell proliferation incubated for 48 hrs by CCK8 assay; format: cell-based; details: NIH3T3, 48 h
Summary of the method: (§1)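 Human A549 lung, Hela cervical, Bel-7402 hepatocellular and MCF-7 breast cancer cells, plus mouse embryo fibroblast NIH3T3, tested for anti-proliferative activity by CCK-8 assay. For the matrine combination tests, the chalcone and matrine were used at a 1:1 molar ratio; values given as IC50.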

[2] = tested on: A549; assay: Antiproliferative activity against human A549 cells assessed as inhibition of cell proliferation incubated for 48 hrs by CCK8 assay; format: functional, cell-based; details: A549, 48 h; summary of the method: as §1
[3] = Antiproliferative activity against human Bel7402 cells assessed as inhibition of cell proliferation incubated for 48 hrs by CCK8 assay; format: functional, cell-based; details: Bel-7402, 48 h; summary of the method: as §1
[4] = tested on: HeLa; assay: Antiproliferative activity against human HeLa cells assessed as inhibition of cell proliferation incubated for 48 hrs by CCK8 assay; format: functional, cell-based; summary of the method: as §1
[5] = tested on: MCF7; assay: Antiproliferative activity against human MCF7 cells assessed as inhibition of cell proliferation incubated for 48 hrs by CCK8 assay; format: functional, cell-based; details: MCF7, 48 h; summary of the method: as §1

Structure (SMILES) | IC50 [1] [µM] | IC50 [2] [µM] | IC50 [3] [µM] | IC50 [4] [µM] | IC50 [5] [µM]
O=C(/C=C/c1ccc(F)cc1)c1ccc(OCc2cn([C@H]3CC(=O)N4C[C@@H]5CCCN6CCC[C@@H]([C@H]56)[C@H]4C3)nn2)cc1O | 36.1 | 18.3 | 9.02 | 19.8 | 5.71
Cc1ccc(/C=C/C(=O)c2ccc(OCc3cn([C@H]4CC(=O)N5C[C@@H]6CCCN7CCC[C@@H]([C@H]67)[C@H]5C4)nn3)cc2)cc1 | 14.8 | 32.4 | 35.6 | 19.9 | 26.8
COc1ccc(/C=C/C(=O)c2ccc(OCc3cn([C@H]4CC(=O)N5C[C@@H]6CCCN7CCC[C@@H]([C@H]67)[C@H]5C4)nn3)cc2)cc1OC | 41.1 | > 50 |  | > 50 | 
O=C(/C=C/c1ccc([N+](=O)[O-])cc1)c1ccc(OCc2cn([C@H]3CC(=O)N4C[C@@H]5CCCN6CCC[C@@H]([C@H]56)[C@H]4C3)nn2)cc1 | 35.7 | 14.5 | 16.2 | 6.06 | 11.5
O=C(/C=C/c1ccc(Cl)c(Cl)c1)c1ccc(OCc2cn([C@H]3CC(=O)N4C[C@@H]5CCCN6CCC[C@@H]([C@H]56)[C@H]4C3)nn2)cc1O | 48.3 | 8.08 | 12.4 | 6.63 | 7.03
O=C(/C=C/c1ccc(Cl)cc1)c1ccc(OCc2cn([C@H]3CC(=O)N4C[C@@H]5CCCN6CCC[C@@H]([C@H]56)[C@H]4C3)nn2)cc1O | 75.2 | 15.6 | 14.7 | 10.7 | 12.7
Cc1ccc(/C=C/C(=O)c2ccc(OCc3cn([C@H]4CC(=O)N5C[C@@H]6CCCN7CCC[C@@H]([C@H]67)[C@H]5C4)nn3)cc2O)cc1 | 20.9 | > 50 |  | > 50 | 
C#CCOc1ccc(C(=O)/C=C/c2ccccc2)cc1 | 72.9 | > 50 |  | > 50 | > 50
C#CCOc1ccc(C(=O)/C=C/c2ccc(Cl)c(Cl)c2)cc1 | 61.8 | > 50 |  | > 50 | > 50
COc1cc(/C=C/C(=O)c2ccc(OCc3cn([C@H]4CC(=O)N5C[C@@H]6CCCN7CCC[C@@H]([C@H]67)[C@H]5C4)nn3)cc2O)cc(OC)c1OC | 15.2 | > 50 |  | > 50 | 
COc1ccc(/C=C/C(=O)c2ccc(OCc3cn([C@H]4CC(=O)N5C[C@@H]6CCCN7CCC[C@@H]([C@H]67)[C@H]5C4)nn3)cc2O)cc1OC | 13.3 | > 50 |  | > 50 | 
CC(C)(C)c1ccc(/C=C/C(=O)c2ccc(OCc3cn([C@H]4CC(=O)N5C[C@@H]6CCCN7CCC[C@@H]([C@H]67)[C@H]5C4)nn3)cc2O)cc1 | 20.4 | 36.5 |  | 36.3 | 
C#CCOc1ccc(C(=O)/C=C/c2cccc(Cl)c2)c(O)c1 | 79.5 | > 50 |  | > 50 | > 50
O=C(/C=C/c1ccc(OC(F)F)cc1)c1ccc(OCc2cn([C@H]3CC(=O)N4C[C@@H]5CCCN6CCC[C@@H]([C@H]56)[C@H]4C3)nn2)cc1 | 27.3 | > 50 |  | > 50 | 
COc1ccc(/C=C/C(=O)c2ccc(OCc3cn([C@H]4CC(=O)N5C[C@@H]6CCCN7CCC[C@@H]([C@H]67)[C@H]5C4)nn3)cc2)cc1 | 23.1 | > 50 |  | > 50 | 
C#CCOc1ccc(C(=O)/C=C/c2ccc(Cl)c(Cl)c2)c(O)c1 | 94.7 | > 50 |  | > 50 | > 50
